Laboratory results as given in ChEMBL document CHEMBL1153798, “Substituted tetrahydroquinolines as potent allosteric inhibitors of reverse transcriptase and its key mutants” (Bioorg Med Chem Lett, 2009).

How the values were obtained:
[1] = test system: Human immunodeficiency virus 1; assay: Antiviral activity against HIV1 3B infected human MT4 cells assessed as drug level required for 95% inhibition in the presence of 10% fetal bovine serum; type: functional
In short: (§1)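 Spread assay: MT-4 human T-lymphoid cells in RPMI 1640 with either 10% FBS or 50% NHS; CIC95 taken as the concentration blocking >95% of virus spread. Wild-type virus H9IIIB or R8 as stated per line. Geometric mean of at least two determinations, individual values within 25% of the mean.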

[2] = test system: Human immunodeficiency virus 1; assay: Antiviral activity against HIV1 3B infected human MT4 cells assessed as drug level required for 95% inhibition in the presence of 50% normal human serum; type: functional; in short: as §1
[3] = Inhibition of HIV1 reverse transcriptase K103 mutant
[4] = Protein binding in human plasma; type: ADME, cell-free; conditions: read-out: PB
[5] = test system: Human immunodeficiency virus 1; assay: Antiviral activity against HIV1 R8 infected human MT4 cells assessed as drug level required for 95% inhibition in the presence of 10% fetal bovine serum; type: functional; in short: as §1
[6] = test system: Human immunodeficiency virus 1; assay: Antiviral activity against HIV1 R8 infected human MT4 cells assessed as drug level required for 95% inhibition in the presence of 50% normal human serum; type: functional; in short: as §1
[7] = test system: Human immunodeficiency virus 1; assay: Ratio of IC50 for HIV1 carrying reverse transcriptase Y188L mutant to IC50 for wild type HIV1 in the presence of 40% normal human serum; type: functional
[8] = test system: Human immunodeficiency virus 1; assay: Ratio of IC50 for HIV1 carrying reverse transcriptase G190A mutant to IC50 for wild type HIV1 in the presence of 40% normal human serum; type: functional
[9] = test system: Human immunodeficiency virus 1; assay: Ratio of IC50 for HIV1 carrying reverse transcriptase G190S mutant to IC50 for wild type HIV1 in the presence of 40% normal human serum; type: functional
[10] = test system: Human immunodeficiency virus 1; assay: Ratio of IC50 for HIV1 carrying reverse transcriptase K103N/V179E mutant to IC50 for wild type HIV1 in the presence of 40% normal human serum; type: functional
[11] = test system: Human immunodeficiency virus 1; assay: Ratio of IC50 for HIV1 carrying reverse transcriptase K103N/Y181C mutant to IC50 for wild type HIV1 in the presence of 40% normal human serum; type: functional
[12] = test system: Human immunodeficiency virus 1; assay: Ratio of IC50 for HIV1 carrying reverse transcriptase K103N/G190A mutant to IC50 for wild type HIV1 in the presence of 40% normal human serum; type: functional
[13] = test system: Human immunodeficiency virus 1; assay: Ratio of IC50 for HIV1 carrying reverse transcriptase Y181C/G190A mutant to IC50 for wild type HIV1 in the presence of 40% normal human serum; type: functional
[14] = test system: Human immunodeficiency virus 1; assay: Ratio of IC50 for HIV1 carrying reverse transcriptase K103N/P225H mutant to IC50 for wild type HIV1 in the presence of 40% normal human serum; type: functional
[15] = test system: Human immunodeficiency virus 1; assay: Ratio of IC50 for HIV1 carrying reverse transcriptase […]/G190A mutant to IC50 for wild type HIV1 in the presence of 40% normal human serum; type: functional
[16] = test system: Human immunodeficiency virus 1; assay: Antiviral activity against HIV1 carrying reverse transcriptase […]/G190A mutant infected human MT4 cells in the presence of 40 percent normal human serum; type: functional
In short: (§2)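 Phenotypic recombinant-virus assay (Phenoscreen, Monogram Bioscience), run with 40% normal human serum present. IC50 is the compound concentration in cell culture that inhibits viral replication by 50%.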

[17] = test system: Human immunodeficiency virus 1; assay: Ratio of IC50 for HIV1 carrying reverse transcriptase […]/ Y181C/G190A mutant to IC50 for wild type HIV1 in the presence of 40% normal human serum; type: functional
[18] = test system: Human immunodeficiency virus 1; assay: Ratio of IC50 for HIV1 carrying reverse transcriptase V106A/G190A/F227L mutant to IC50 for wild type HIV1 in the presence of 40% normal human serum; type: functional
[19] = Half life in Sprague-Dawley rat at 10 mg/kg, po and 2 mg/kg, iv; type: ADME, organism-based; conditions: in vivo
[20] = test system: Human immunodeficiency virus 1; assay: Antiviral activity against HIV1 carrying reverse transcriptase K103N/V179E mutant infected human MT4 cells by phenoscreen assay in the presence of 40 percent normal human serum; type: functional, organism-based; conditions: Human immunodeficiency virus 1, MT4; in short: as §2
[21] = test system: Human immunodeficiency virus 1; assay: Antiviral activity against HIV1 infected human MT4 cells by phenoscreen assay in the presence of 40 percent normal human serum; type: functional, organism-based; conditions: Human immunodeficiency virus 1, MT4
[22] = test system: Human immunodeficiency virus 1; assay: Antiviral activity against HIV1 carrying reverse transcriptase […] mutant infected human MT4 cells by phenoscreen assay in the presence of 40 percent normal human serum; type: functional, organism-based; conditions: Human immunodeficiency virus 1, MT4; in short: as §2
[23] = test system: Human immunodeficiency virus 1; assay: Antiviral activity against HIV1 carrying reverse transcriptase K103N mutant infected human MT4 cells by phenoscreen assay in the presence of 40 percent normal human serum; type: functional, organism-based; conditions: Human immunodeficiency virus 1, MT4; in short: as §2
[24] = test system: Human immunodeficiency virus 1; assay: Antiviral activity against HIV1 carrying reverse transcriptase Y181C mutant infected human MT4 cells by phenoscreen assay in the presence of 40 percent normal human serum; type: functional, organism-based; conditions: Human immunodeficiency virus 1, MT4; in short: as §2
[25] = test system: Human immunodeficiency virus 1; assay: Antiviral activity against HIV1 carrying reverse transcriptase Y188L mutant infected human MT4 cells by phenoscreen assay in the presence of 40 percent normal human serum; type: functional, organism-based; conditions: Human immunodeficiency virus 1, MT4; in short: as §2
[26] = test system: Human immunodeficiency virus 1; assay: Antiviral activity against HIV1 carrying reverse transcriptase K103N/G190A mutant infected human MT4 cells by phenoscreen assay in the presence of 40 percent normal human serum; type: functional, organism-based; conditions: Human immunodeficiency virus 1, MT4; in short: as §2
[27] = test system: Human immunodeficiency virus 1; assay: Antiviral activity against HIV1 carrying reverse transcriptase Y181C/G190A mutant infected human MT4 cells by phenoscreen assay in the presence of 40 percent normal human serum; type: functional, organism-based; conditions: Human immunodeficiency virus 1, MT4; in short: as §2
[28] = test system: Human immunodeficiency virus 1; assay: Antiviral activity against HIV1 carrying reverse transcriptase K103N/P225H mutant infected human MT4 cells by phenoscreen assay in the presence of 40 percent normal human serum; type: functional, organism-based; conditions: Human immunodeficiency virus 1, MT4; in short: as §2
[29] = test system: Human immunodeficiency virus 1; assay: Antiviral activity against HIV1 carrying reverse transcriptase K103N/ Y181C/G190A mutant infected human MT4 cells by phenoscreen assay in the presence of 40 percent normal human serum; type: functional, organism-based; conditions: Human immunodeficiency virus 1, MT4; in short: as §2
[30] = test system: Human immunodeficiency virus 1; assay: Antiviral activity against HIV1 carrying reverse transcriptase V106A/G190A/F227L mutant infected human MT4 cells by phenoscreen assay in the presence of 40 percent normal human serum; type: functional, organism-based; conditions: Human immunodeficiency virus 1, MT4; in short: as §2
[31] = test system: Human immunodeficiency virus 1; assay: Ratio of IC50 for HIV1 carrying reverse transcriptase […] mutant to IC50 for wild type HIV1 in the presence of 40% normal human serum; type: functional
[32] = test system: Human immunodeficiency virus 1; assay: Ratio of IC50 for HIV1 carrying reverse transcriptase K103N mutant to IC50 for wild type HIV1 in the presence of 40% normal human serum; type: functional
[33] = test system: Human immunodeficiency virus 1; assay: Ratio of IC50 for HIV1 carrying reverse transcriptase Y181C mutant to IC50 for wild type HIV1 in the presence of 40% normal human serum; type: functional
Rattus norvegicus = assay: Hepatic clearance in rat at 10 mg/kg, po and 2 mg/kg, iv; conditions: in vivo
[34] = test system: Human immunodeficiency virus 1; assay: Antiviral activity against HIV1 carrying reverse transcriptase G190A mutant infected human MT4 cells by phenoscreen assay in the presence of 40 percent normal human serum; conditions: Human immunodeficiency virus 1, MT4
[35] = test system: Human immunodeficiency virus 1; assay: Antiviral activity against HIV1 carrying reverse transcriptase G190S mutant infected human MT4 cells by phenoscreen assay in the presence of 40 percent normal human serum; conditions: Human immunodeficiency virus 1, MT4
[36] = test system: Human immunodeficiency virus 1; assay: Antiviral activity against HIV1 carrying reverse transcriptase K101E/G190A mutant infected human MT4 cells by phenoscreen assay in the presence of 40 percent normal human serum; conditions: Human immunodeficiency virus 1, MT4
[37] = test system: Human immunodeficiency virus 1; assay: Antiviral activity against HIV1 carrying reverse transcriptase K101E/ Y181C/G190A mutant infected human MT4 cells by phenoscreen assay in the presence of 40 percent normal human serum; conditions: Human immunodeficiency virus 1, MT4
[38] = Half life in Beagle dog at 1 mg/kg, po and 0.5 mg/kg, iv; type: ADME, organism-based, Canis lupus familiaris; conditions: in vivo
In short: (§3)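 Beagle dogs (n = 2) dosed singly, po 1 mg/kg and iv 0.5 mg/kg; iv cassette co-administered with other analogues at 0.125 mg/kg. Interanimal variability below 20%.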

Canis familiaris = assay: Hepatic clearance in Beagle dog at 1 mg/kg, po and 0.5 mg/kg, iv; type: ADME, organism-based, Canis lupus familiaris, Liver; conditions: in vivo; in short: as §3

SMILES: O=C(CSC(=O)N1CCCc2cc(Cl)cc(Cl)c21)Nc1ccccc1Cl
- ID95 [1]: 125 nM
- ID95 [2]: 406 nM

SMILES: N#Cc1ccc(NC(=O)CSC(=O)N2CCCc3cc(Cl)cc(Cl)c32)c(Cl)c1
- ID95 [2]: 1250 nM
- IC50 [3]: 14 nM

SMILES: NS(=O)(=O)c1ccc(NC(=O)COC(=O)N2CCCc3cc(Cl)cc(Cl)c32)c(Cl)c1
- Activity [1]: 187 nM
- Activity [2]: 2500 nM
- IC50 [3]: 21 nM

SMILES: NS(=O)(=O)c1ccc(NC(=O)CCC(=O)N2CCCc3cc(Cl)cc(Cl)c32)c(Cl)c1
- Activity [1]: 406 nM
- Activity [2]: 5000 nM

SMILES: Cc1cccc2c1N(C(=O)SCC(=O)Nc1ccc(S(N)(=O)=O)cc1Cl)CCC2
- ID95 [1]: 47 nM
- ID95 [2]: 219 nM
- IC50 [3]: 4 nM

SMILES: NS(=O)(=O)c1ccc(NC(=O)CSC(=O)N2CCCc3cc(Cl)ccc32)c(Cl)c1
- ID95 [1]: 141 nM
- ID95 [2]: 1250 nM

SMILES: NS(=O)(=O)c1ccc(NC(=O)CNC(=O)N2CCCc3cc(Cl)cc(Cl)c32)c(Cl)c1
- Activity [1]: 562 nM
- Activity [2]: >10000 nM

SMILES: Cc1cc(C)c(N(C)C(=O)SCC(=O)Nc2ccc(S(N)(=O)=O)cc2Cl)c(C)c1
- IC50 [3]: 9 nM

SMILES: Cc1ccc2c(c1)CCCN2C(=O)SCC(=O)Nc1ccc(S(N)(=O)=O)cc1Cl
- fraction unbound [4]: 0.01
- ID95 [1]: 78 nM
- ID95 [2]: 396 nM

SMILES: O=C(CSC(=O)N1CCCc2cc(Cl)cc(Cl)c21)Nc1ccc(C(=O)NCc2ccccc2)cc1Cl
- Activity [5]: 63 nM
- Activity [6]: 307 nM

SMILES: CS(=O)(=O)c1ccc(NC(=O)CSC(=O)N2CCCc3cc(Cl)cc(Cl)c32)c(Cl)c1
- fold change (FC) [7]: >56
- fold change (FC) [8]: 34.8
- fold change (FC) [9]: >56
- fold change (FC) [10]: 1.7
- fold change (FC) [11]: 33.2
- fold change (FC) [12]: 21.3
- fold change (FC) [13]: >56
- fold change (FC) [14]: 2.1
- fold change (FC) [15]: >56
- fold change (FC) [16]: >56
- fold change (FC) [17]: >56
- fold change (FC) [18]: >56
- half-life [19]: 1.7 h
- IC50 [20]: 7.5 nM
- Activity [5]: 5.6 nM
- Activity [6]: 5.7 nM
- IC50 [21]: 4.5 nM
- IC50 [22]: 50.5 nM
- IC50 [23]: 2 nM
- IC50 [24]: 86.6 nM
- IC50 [25]: > 250 nM
- IC50 [26]: 57.2 nM
- IC50 [27]: > 250 nM
- IC50 [28]: 9.3 nM
- IC50 [29]: > 250 nM
- IC50 [30]: > 250 nM
- fold change (FC) [31]: 11
- fold change (FC) [32]: 0.4
- fold change (FC) [33]: 19
- IC50 [3]: 3 nM
- CL (Rattus norvegicus): 84 mL/min/kg
- IC50 [34]: 157 nM
- IC50 [35]: > 250 nM
- IC50 [36]: > 250 nM
- IC50 [37]: > 250 nM

SMILES: NCCCNC(=O)c1ccc(NC(=O)CSC(=O)N2CCCc3cc(Cl)cc(Cl)c32)c(Cl)c1
- Activity [5]: 97 nM
- Activity [6]: 34 nM

SMILES: NS(=O)(=O)c1ccc(NC(=O)CSC(=O)N2CCCc3cccc(Cl)c32)c(Cl)c1
- ID95 [1]: 23 nM
- ID95 [2]: 47 nM
- IC50 [3]: 4 nM

SMILES: NS(=O)(=O)c1ccc(NC(=O)C2CC2C(=O)N2CCCc3cc(Cl)cc(Cl)c32)c(Cl)c1 (single isomer, unassigned; 16)
- half-life [19]: 0.5 h
- half-life [38]: 1.3 h
- CL (Canis familiaris): 14 mL/min/kg
- Activity [1]: 176 nM
- Activity [2]: 304 nM
- IC50 [3]: 18 nM
- CL (Rattus norvegicus): 22 mL/min/kg

SMILES: NS(=O)(=O)c1ccc(NC(=O)C2CC2C(=O)N2CCCc3cc(Cl)cc(Cl)c32)c(Cl)c1 (single isomer, unassigned; 17)
- Activity [1]: 922 nM
- Activity [2]: 922 nM
- IC50 [3]: 430 nM
